Bioassay records from PubChem BioAssay.
FN deposition inh – fibronectin deposition inhibition; AH1F fibroblasts, Alexa488-fibronectin deposition fluorescence, overnight; actives 0.086% (n = 350,000); inhibition, % at 12.6 µM;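 active means mean inhibition across replicates of 30% or more, regardless of how many single replicates reach that level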
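Assay system: AH1F fibroblasts / Quantity: 10000 cells per well / Medium: DMEM plus 2% serum, read in PBS / Reagent: labelled fibronectin 24 nM / Dosing: single dose, pinned / Times: 1 h cell attachment, overnight exposure to compound and label / Signal: fluorescence, ex 485 nm, em 525 nm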
GC-A act – GC-A (human) enzyme activation; actives 0.14% (n = 370,000); HEK293 GC-A cells, cGMP TR-FRET, EC30 ANP; 0% at EC30 ANP, 100% saturating ANP; P16066; activation, % at 10 µM; in the data active means activation above about 40%
CASP6 VEID inh – caspase-6 (human) enzyme inhibition; purified caspase-6, Z-VEID-R110 cleavage fluorescence; actives 0.53% (n = 350,000); P55212; inhibition, % at 12.5 µM;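 active means mean inhibition across replicates at least about 35%, with every replicate also reaching that limit, limit read from the data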
Target sequence (P55212 24-179 limits assumed): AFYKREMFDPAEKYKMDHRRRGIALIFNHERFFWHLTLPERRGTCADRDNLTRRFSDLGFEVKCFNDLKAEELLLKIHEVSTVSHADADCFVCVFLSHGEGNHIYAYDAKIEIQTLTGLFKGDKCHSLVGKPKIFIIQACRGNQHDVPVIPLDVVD
Target sequence (P55212 194-293 limits assumed): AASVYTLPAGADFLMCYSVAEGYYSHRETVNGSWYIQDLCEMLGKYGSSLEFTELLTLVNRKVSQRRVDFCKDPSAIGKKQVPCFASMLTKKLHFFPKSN
NSD2 inh – blocks human histone methyltransferase NSD2; NSD2 peptide methylation, AlphaScreen, 120 min; O96028; actives 0.54% (n = 310,000); AID 743445; inhibition, % at 12.5 µM; in the data active means inhibition above about 50%
NPR2 activator – GC-B (human) receptor activation | P20594 | activation, % at 10 µM | HEK293-GC-B cells, CNP EC30, cGMP TR-FRET; 0% at EC30 CNP, 100% saturating CNP | actives 0.11% (n = 370,000);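 active means activation at 10 µM reaching about 35% in either raw or pattern-adjusted values, limit read from the data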
CaV13 ICDI inh – Disruptors of the CACNA1D IQ motif to Ca2+-dependent inactivation inhibitor domain association, primary screening, Förster resonance energy transfer in intact living … | HEK cells, CFP/YFP FRET ICDI-IQ, plate reader, 10 min; percent FRET-ratio fall versus neutral wells | inhibition, % at 12.3 µM | actives 0.098% (n = 340,000);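 active means mean replicate inhibition of at least 30% and at least 1% of replicates passing that level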
Numbers stand for hits; 0 = inactive; - = no result shown; ! = repeats disagree. Rows were chosen to be rich in hits. Some 0.99% of all compounds tested hit in one or more screens of this group.

SMILES	FN deposition inh	GC-A act	CASP6 VEID inh	NSD2 inh	NPR2 activator	CaV13 ICDI inh
C[C@@H]1CN([C@H](C)CO)C(=O)CCCn2cc(nn2)CO[C@@H]1CN(C)Cc1cccc2c1OCCCO2	0	-	-	-	-	-
C[C@@H]1CN([C@@H](C)CO)C(=O)c2cc(NC(=O)Nc3ccc4c(c3)OCO4)ccc2O[C@@H](C)CCCCO[C@H]1CN(C)C	-	-	0	-	-	-
COc1cc(/C=C(\C#N)C(=O)c2ccc(O)c(O)c2)cc(I)c1O	0	0	62.7	-	0	0
N#Cc1c2c(c(Nc3ccccc3)n3c1nc1ccccc13)CCC2	-	54	-	0	0	-
C=CCn1c(-c2ccc(OC)cc2)nc2ccccc21	-	0	-	0	0	0
C[C@H]1CCCCO[C@H](CN(C)S(=O)(=O)c2ccccc2)[C@@H](C)CN([C@@H](C)CO)C(=O)c2cc(NC(=O)NC3CCCCC3)ccc2O1	0	-	0	-	-	-
COC(=O)c1ccc2nc(-c3ccc(C)cc3)c(Cc3cccc(F)c3)n2c1	0	0	0	-	45.7	0
COC(=O)C[C@@H]1C=C[C@@H](NC(=O)c2ccccc2)[C@H](CO)O1	-	-	0	-	-	-
Cc1c(Nc2cc(Cl)c3nonc3c2[N+](=O)[O-])c(=O)n(-c2ccccc2)n1C	0	0	0	0	37	0
Cc1ccc(S(=O)(=O)Nc2ccc3c(c2)C(=O)N([C@@H](C)CO)C[C@H](C)[C@@H](CN(C)C(=O)Nc2c(C)noc2C)OCCCC[C@H](C)O3)cc1	0	-	0	-	-	-
C[C@@H]1CN([C@@H](C)CO)C(=O)c2cc(NC(=O)Nc3ccccc3)ccc2O[C@H]1CN(C)C(=O)Nc1ccccc1	-	-	0	-	-	-
O=C(C[C@@H]1C=C[C@@H](NC(=O)c2ccc3c(c2)OCO3)[C@H](CO)O1)NCc1ccc(F)cc1	0	-	0	-	-	-
O=C(c1cnn2c(C(F)(F)F)cc(-c3ccc4c(c3)OCO4)nc12)N1CCCC1	0	0	-	0	45	0
CC(C)CCSc1nc(N2CCOCC2)c2c(c1C#N)CC(C)(C)OC2	0	0	-	0	42.9	0
CCc1ccc2[nH]c(=O)c(C(c3nnnn3Cc3ccccc3)N3CCOCC3)cc2c1 (stereo unspecified)	0	0	-	0	0	0
Cc1ccc(NC(=O)c2sc(C)nc2C)c(C)c1	0	0	51	0	0	0
Cc1nc2ccc([N+](=O)[O-])cc2c(=O)n1Cc1ccc([N+](=O)[O-])cc1	0	0	0	0	0	0
C[C@H](NC(=O)C[C@H]1CC[C@@H](NC(=O)Cc2ccccn2)[C@H](CO)O1)c1ccccc1	0	-	0	-	-	-
O=C1C2=C(c3ccccc31)[N+](=O)C1CCCCC1N2[O-] (stereo unspecified)	-	0	-	0	0	-
Cc1cc(NC(=O)Nc2ccccc2F)ccc1Br	39	0	0	0	0	0
Cc1cccc(OCC(=O)NNC(=O)c2ccc3nc[nH]c3c2)c1	0	0	41	0	0	0
Cc1ccc(OCCOc2ccc(Cl)cc2Cl)c([N+](=O)[O-])n1	0	47.9	0	0	0	0
COc1ccccc1-c1cc(C(F)(F)F)nc(S(=O)(=O)CCCC(=O)Nc2cccnc2Cl)n1	0	73	0	0	0	0
Cc1ccc(C(=O)NCc2ccco2)cc1	0	0	0	0	0	0
CCN1C(=S)N[C@@H](c2cccc(F)c2)C(C(=O)OC)=C1C	0	0	-	-	45	0
SMILES	FN deposition inh	GC-A act	CASP6 VEID inh	NSD2 inh	NPR2 activator	CaV13 ICDI inh
Nc1nc(-c2cc3c(cc2Cl)OCCO3)cs1	32	0	0	0	0	0
Cc1ccc(NC(=O)CSc2nnc(Cc3csc(C)n3)o2)c(C)c1	-	0	62	0	0	0
Nc1nc2c(ncn2[C@@H]2O[C@H](C(=O)N[C@H](Cc3ccccc3)C(=O)NCc3ccc4c(c3)OCO4)[C@@H](O)[C@H]2O)c(=O)[nH]1	0	0	0	-	37	0
O=C(O)C1CCCCC1C(=O)Nc1nc(-c2ccc(Cl)s2)cs1 (stereo unspecified)	-	0	46.1	0	0	0
Cc1noc(C)c1COc1ccccc1C(=O)N(C)CC(=O)Nc1ccc(F)c(F)c1F	0	0	53	0	0	0
Cc1ccc(NC(=O)c2nc[nH]c2C(=O)Nc2ccccc2F)cc1	0	0	0	-	0	0
O=C(CN1CCCC1)Nc1ccc(Oc2ccc(NC(=O)CN3CCCC3)cc2)cc1	30	0	-	0	0	0
CC(C)NC(=O)Nc1ccc2c(c1)CC(=O)N([C@@H](C)CO)C[C@@H](C)[C@H](CN(C)C(=O)Nc1ccc(C(F)(F)F)cc1)O2	-	-	0	-	-	-
CC(=O)C1=C(c2ccc(Br)cc2)C(=O)c2ccccc2C1=O	39	0	-	-	0	0
O=C(CCl)N1N=C(c2ccco2)CC1c1ccco1 (stereo unspecified)	0	0	60	0	0	0
